A selection: hits, their analogues and other compounds. The true share with any hit is near 4.5%.
MDM2 E3 inh – inhibitors of human Mdm2 E3 ubiquitin ligase; Q00987; 0.11% of 210,000 active; AID 1230; cell-based MDM2 ubiquitination luciferase reporter, 2 h; 0 = plate control, 100 = twice control, blank-subtracted; signal enhancement, % at 5 µM;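 active means signal enhancement of 30% or more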;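 further: luminescence tracks abundance of the self-degrading MDM2-luciferase fusion protein; higher signal means inhibition of MDM2 E3 ligase activity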
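Assay system: stable mammalian line carrying autodegrading MDM2–luciferase fusion reporter; amount: 2000 cells seeded into each well; buffer or medium: DMEM; benchmarks: plate control and blank wells; signal: luciferase luminescence; timing: 2 h compound exposure at 37 °C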
APP 5'UTR act – APP 5'UTR luciferase reporter activation. SH-SY5Y APP 5'UTR luciferase reporter, luminescence; zero percent = DMSO vehicle wells. activation, % at 2 µM. 1% of 190,000 active;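 active means activation above a set limit, based on mean plus 3 SD of controls, cut at about 140% in these data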
NF-kB neuron act – compounds increasing NF-kB expression in human neuronal cells. fold change at 12.5 µM. NF-kB reporter expression; hits give high values. 1.6% of 190,000 active; in the data active means fold change above about 3.3
PERK inhibitor – human PERK inhibition, primary cell-based screen; Q9NZJ5; CHO PERK-DD fusion, SEAP luminescence translation reporter; inhibition, % at 5.6 µM; 0.17% of 220,000 active; AID 1416;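 active means inhibition above the mean inhibition of all tested compounds plus 3 SD, set separately per screening campaign, cut at about 2.9% in these data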;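 further: PERK kinase domain activated by AP20187 dimerizer at 100 nM; 0% = DMSO with dimerizer and 100% = rapamycin at 8.4 µM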
AHR act – activates the human aryl hydrocarbon receptor | AHR-responsive luciferase reporter cells, luminescence | activation, % at 5 µM | P35869 | 2.5% of 320,000 active; in the data active means activation above about 47%;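 further: 0% = vehicle wells and 100% = reference agonist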
Target sequence (P35869 whole entry, looked up): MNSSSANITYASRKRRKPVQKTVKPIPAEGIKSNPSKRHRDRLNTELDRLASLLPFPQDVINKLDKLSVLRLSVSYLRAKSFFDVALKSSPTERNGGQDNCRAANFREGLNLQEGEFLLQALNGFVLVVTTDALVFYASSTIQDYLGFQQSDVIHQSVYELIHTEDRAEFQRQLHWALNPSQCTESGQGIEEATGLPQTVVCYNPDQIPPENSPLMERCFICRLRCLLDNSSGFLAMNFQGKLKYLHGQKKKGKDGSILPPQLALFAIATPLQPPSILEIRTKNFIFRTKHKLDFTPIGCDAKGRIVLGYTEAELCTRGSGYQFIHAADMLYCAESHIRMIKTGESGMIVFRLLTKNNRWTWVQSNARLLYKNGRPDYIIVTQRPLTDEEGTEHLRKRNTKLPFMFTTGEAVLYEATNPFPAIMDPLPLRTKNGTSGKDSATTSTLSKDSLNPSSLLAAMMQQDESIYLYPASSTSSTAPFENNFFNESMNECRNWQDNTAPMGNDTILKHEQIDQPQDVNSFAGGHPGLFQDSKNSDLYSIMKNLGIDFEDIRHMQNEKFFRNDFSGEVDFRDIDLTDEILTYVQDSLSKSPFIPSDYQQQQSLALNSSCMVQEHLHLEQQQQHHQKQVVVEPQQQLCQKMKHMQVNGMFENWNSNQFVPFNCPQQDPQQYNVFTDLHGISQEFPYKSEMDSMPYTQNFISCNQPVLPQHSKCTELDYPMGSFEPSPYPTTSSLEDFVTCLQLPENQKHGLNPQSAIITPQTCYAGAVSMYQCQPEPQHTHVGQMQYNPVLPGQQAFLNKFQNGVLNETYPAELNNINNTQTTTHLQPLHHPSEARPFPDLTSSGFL
STAT1 act – increases IFN-gamma driven STAT1 reporter signal. NIH 3T3 STAT1-luciferase reporter, luminescence; 100% = IFN-gamma alone, no compound. activation (% of control), % at 5.5 µM. 2.6% of 200,000 active. AID 932;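 active means activation above the screen-wide mean activation plus 3 SD, cut at about 130% in these data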;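 further: raw ratio to IFN-gamma control signal so 100% means no change and 0% no light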
An asterisk follows results filed as active; · = not tested or not shown.

SMILES	MDM2 E3 inh	APP 5'UTR act	NF-kB neuron act	PERK inhibitor	AHR act	STAT1 act
Cc1ccc(S(=O)(=O)NCCC(=O)OCc2ccc([N+](=O)[O-])cc2)cc1C	·	·	·	·	0	·
Cc1cccc(/N=C/c2c(O)n(Cc3ccc4c(c3)OCO4)c(=O)c3ccccc23)n1	0	1	1.2	1	1	99
Cc1cc(NC(=O)NC(=O)c2ccc(F)cc2F)n[nH]1	-42	89	2.5	0	5	149*
O=C(Nc1ccc2c(c1)OCO2)c1cnn2cccnc12	-13	101	3.2	3	108*	130*
COc1ccccc1OCC(=O)NCCS(=O)(=O)N1CCN(c2ccc(F)cc2)CC1	·	·	·	·	2	·
CC(Nc1cccnc1)=C(C#N)C#N	1	0	1.3	1	1	107
CCOC(=O)N1CCN(C/C(Cl)=C/c2ccccc2)CC1	·	·	·	·	0	·
O=C(Nc1ccc2c(c1)OCO2)c1cccc(Cl)c1	-9	59	2.9	1	49*	129*
COc1cc(OC)c(NC(=O)CN(C)S(=O)(=O)c2ccc(-c3ccc(=O)[nH]n3)s2)cc1Cl	·	·	·	·	7	·
COc1ccc(/C=N/NC(=O)c2ccccc2OC)cc1COc1ccccc1[N+](=O)[O-]	·	·	·	·	66*	·
CSc1nc(-c2ccccc2)cn1-c1ccc(NC(C)=O)cc1	-4	35	2.4	1	14	120
Cc1[nH]c2ccccc2c1/C=N/NC(=O)c1ccc(N)cc1	·	·	·	·	19	·
C=CCNC(=S)N/N=C(\C)c1ccccn1	-49	-93	0.17	2	4	136*
Cc1nc2sc(-c3ccccc3)nn2c(=O)c1Br	-13	112	4.5*	0	-2	147*
O=[N+]([O-])c1cc(C=Nc2ccc3ccccc3c2)ccc1Br	-5	-10	1.1	1	68*	103
Cc1cc2ncc(-c3ccc(Cl)cc3)c(N)n2n1	-26	45	1.2	0	2	129*
C1=CC2=NC34CCCCC3CC3=C(CCCC3)N4C2=CC1=NC1CCCCC1 (stereo unspecified)	·	·	·	·	-3	·
COc1cccc(NC(=O)c2ccc3nsnc3c2)c1	·	·	·	·	20	·
CCOC(=O)c1c(-c2ccccc2)oc2cc(CN(C)C)c(O)c(CN(C)C)c12	·	-53	·	-1	3	109
Cn1cc(C=O)c2ccccc21	-15	6	1.1	-1	12	85
CCOC(=O)/C(C#N)=C\c1cc(OC)c(OC)cc1[N+](=O)[O-]	-12	14	1.2	0	1	92
COc1ccccc1NC(=O)N1CCN(C(=O)Nc2ccccc2OC)CC1	·	·	·	0	-2	·
COCCN(C(=O)c1ccc(N2CCCC2=O)cc1)c1c(N)n(Cc2ccccc2)c(=O)[nH]c1=O	·	·	·	·	-1	·
Cc1cc(NC(=O)c2cccc(Cl)c2)n[nH]1	·	·	·	·	71*	·
O=C(N/C(=C/C=C/c1ccccc1)C(=O)N1CCOCC1)c1ccccc1Cl	-9	6	0.85	0	67*	102
SMILES	MDM2 E3 inh	APP 5'UTR act	NF-kB neuron act	PERK inhibitor	AHR act	STAT1 act
Cc1cc(C(=O)Cn2nc(C(=O)O)c3ccccc3c2=O)c(C)n1CC(F)(F)F	16	-8	1.6	0	0	142*
O=[N+]([O-])c1ccccc1N/N=C/c1c[nH]c2ccccc12	3	173*	4.2*	-1	73*	151*
Nc1nc(NCC2CCCO2)nc(Nc2ccc(F)cc2)c1[N+](=O)[O-] (stereo unspecified)	-1	9	0.97	1	76*	98
COCCn1c(C)cc(C(=O)COC(=O)c2cncc(Br)c2)c1C	·	47	1.9	0	1	136*
Cc1ccnc2nc(C(=O)OCC(=O)Nc3ccc4c(c3)OCCO4)nn12	·	·	·	·	0	·
CC(=O)c1c(C)[nH]c(C(=O)Nc2cccc(C)n2)c1C	·	·	·	·	5	·
Cc1cc(C)c(C#N)c(SCc2nnc(-c3ccccc3[N+](=O)[O-])o2)n1	-2	213*	3.2	0	5	140*
O=C(O)c1ccccc1CSc1nc2ccccc2o1	-8	29	1.8	0	18	140*
C/C(=N\Nc1cccc2cccnc12)c1ccc(N)cc1	-14	198*	2.3	1	29	111
CS(=O)(=O)Nc1cccc(S(=O)(=O)N2CCN(C(=O)c3ccccc3)CC2)c1	·	·	·	1	-1	·
CC(C)(C)NC(=O)CC1C[C@H](C(=O)N2CCOCC2)[C@@]2(C)c3[nH]c4ccccc4c3CCN2C1=O (stereo partly specified)	·	·	·	·	-1	·
Cc1c(/C(O)=C2/C(=O)C(=O)N(Cc3cccnc3)C2c2cccs2)cnn1-c1ccccc1 (stereo unspecified)	-51	141*	0.5	0	-1	141*
COc1ccc(CCNC(=O)c2cc(-c3ccccc3OC)on2)cc1OC	2	-6	1.1	-1	-7	103
Cc1ccc2c(c1)c(C1=c3ccccc3=NC1=O)c(O)n2C	·	·	·	·	66*	·
COc1cc2ncnc(Nc3cccc(Cl)c3)c2cc1OC	·	·	·	1	·	·
COc1ccc(C(=O)c2oc3nc(C)cc(C)c3c2N)cc1	-4	-25	1.2	-1	-6	109
Cc1ccc(C(=O)Nc2sc3c(c2C#N)CCCCC3)cc1C	-15	31	1.3	0	71*	134*
CCOc1ccccc1CN1CCN(Cc2cc(=O)c3ccccc3[nH]2)CC1CCO (stereo unspecified)	·	·	·	·	12	·
Cc1ccccc1-c1cc(C(=O)NCc2cccc(C(F)(F)F)c2)n(CC2CC(c3cccnc3)=NO2)n1 (stereo unspecified)	·	·	·	·	0	·
S=c1[nH]nc(-c2ccccn2)n1/N=C/c1cccs1	·	0	0.84	1	1	100
COc1cc(NC(=O)c2ccccc2F)c(OC)cc1NC(=O)CN1CCOCC1	11	14	0.85	1	51*	104
COc1ccc(NC(=O)CSc2ccc3nnc(-c4cccnc4)n3n2)cc1	·	·	·	·	3	·
COc1ccccc1OCCNC(=O)c1cc(F)c(F)cc1Cl	1	25	1.6	0	11	105
CN1c2cccc3cccc(c23)N(C)C1(C)C	7	-3	4.1*	-1	12	99
Cc1cccc(N2CCN(C3CCCCC3NS(=O)(=O)c3ccccc3)CC2C)c1 (stereo unspecified)	·	·	·	·	4	·
CCOc1ccc(S(=O)(=O)NC(C)C(=O)NCc2ccc3c(c2)OCO3)cc1 (stereo unspecified)	·	·	·	·	3	·
CCCn1nc(NC(=O)c2cccs2)c2cc3cc(OC)ccc3nc21	-5	-1	0.47	-2	66*	94
COc1ccc(C2c3ccc(O)cc3Oc3ncn4nc(-c5ccncc5)nc4c32)cc1OC (stereo unspecified)	1	·	·	1	11	·
COc1ccc(C)cc1S(=O)(=O)Nc1ccc2c(c1)N(C(C)=O)CCC2	·	·	·	·	0	·
COc1cccc(N2CCN(C(=O)c3cc(-c4ccccc4)nc4c3cnn4C(C)C)CC2)c1	·	·	·	·	0	·
